From PubChem BioAssay
Compounds with a hit are over-represented: about 2.1% of the library has one in this group of screens.
PfG6PD inh = PfG6PD (Plasmodium falciparum) enzyme inhibition; PfGluPho enzyme, NADPH resazurin-diaphorase fluorescence; inhibition, % at 20 µM; 350,000 tested, 0.78% active; AID 504690;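 active = inhibition reaching at least a set limit at 20 µM in the primary screen, cut at about 59% in these data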;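 note: 0% = DMSO wells with substrate and 100% = DMSO wells lacking glucose-6-phosphate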
H9c2 protect = modulators protecting cardiomyocytes from myocardial damage | H9c2 cardiomyocytes, H2O2 injury protection, ATPLite, 2 h | protection from H2O2 cell death, % at 20 µM | 360,000 tested, 0.63% active | AID 588492;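 active = compounds giving at least 50% protection of heart cells from peroxide-induced death in the single-dose screen, raw or plate-pattern-corrected value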;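 note: 0% = DMSO wells with peroxide and 100% = DMSO wells without peroxide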
Beta2AR agonist = agonists of human beta-2 adrenergic receptor inducing internalization; P07550; Am2.2-beta2AR cells, FAP receptor internalization, flow cytometry; response, % (concentration not given with the values); 340,000 tested, 0.43% active;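 active = response above a set limit, near 3 SD of response in nonfluorescent compounds, cut at about 42% in these data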
UCH37 inh = human UCH37 deubiquitinating enzyme inhibition. inhibition, % (concentration not given with the values). purified proteasome/UCH37, Ub-AMC cleavage fluorescence. AID 588478. Q9Y5K5. 330,000 tested, 0.33% active;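 active = mean inhibition over replicate wells above about 20%, limit read from the data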;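 note: 0% = compound-free wells with enzyme and 100% = wells lacking proteasome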
Target sequence (Q9Y5K5 whole entry, looked up): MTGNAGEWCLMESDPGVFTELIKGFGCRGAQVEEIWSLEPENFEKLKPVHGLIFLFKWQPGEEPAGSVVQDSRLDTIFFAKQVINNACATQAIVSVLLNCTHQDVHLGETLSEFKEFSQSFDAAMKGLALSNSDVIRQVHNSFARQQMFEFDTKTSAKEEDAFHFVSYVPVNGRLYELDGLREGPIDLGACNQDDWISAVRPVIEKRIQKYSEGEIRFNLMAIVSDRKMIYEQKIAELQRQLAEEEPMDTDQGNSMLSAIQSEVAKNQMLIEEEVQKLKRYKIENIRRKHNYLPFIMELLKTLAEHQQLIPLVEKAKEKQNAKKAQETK
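assay system = human UCH37 enzyme supplied as purified proteasome complex | amount = proteasome at 0.15 nM in the dispensed enzyme solution | schedule = 30 min compound-proteasome preincubation then 25 min substrate reaction, room temperature | measured by = fluorescence, ex 355 nm, em 460 nm | benchmarks = no-proteasome wells (full inhibition) and compound-free wells (no inhibition)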
HKDC1 inhibitor = inhibitors of human hexokinase HKDC1. Q2TB90. recombinant HKDC1, G6PDH/diaphorase resazurin coupled fluorescence. inhibition, % at 20 µM. 340,000 tested, 0.16% active. AID 493160;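 active = inhibition above about 35% when tested at 20 µM, limit read from the data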;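 note: plate controls were DMSO wells with enzyme for no effect and DMSO wells lacking enzyme for full effect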
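System: Recombinant HKDC1 hexokinase | Amount: HKDC1 at 5 µg/mL | Reagent: Glucose with 1 mM ATP | Doses: Single 20 µM dose | Incubation: Reaction time 90 min, room temperature, protected from light | Signal: Coupled resazurin fluorescence, excitation 525 nm, emission 613 nm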
aDG glyco act = increases alpha dystroglycan glycosylation | activation, % at 10 µM | 360,000 tested, 0.22% active | Pro5-aDG cells, alpha-DG glycosylation AlphaScreen (IIH6); 0% Pro5, 100% B10-LARGE cell signal;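 active = activation of at least 8% versus controls, or a plate z-score of at least 8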;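 note: Pro5 are CHO cells carrying HIG-tagged alpha-DG that lacks glycosylation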
Beta2AR ag CP1 = human beta-2 adrenergic receptor agonism, cherry pick. shares compounds with Beta2AR agonist. percent response (surface receptor), % at 10 µM. AID 540358. 1,100 tested, 25% active. Am2.2-beta2AR cells, FAP surface receptor, flow cytometry; active compounds read low;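 active = surface receptor percent response at or below 58%, roughly 3 SD from nonfluorescent compounds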
B2AR FAP counter = fluorescence artifact in beta-2AR agonist FAP counterscreen; calls only at 10 µM; Am2.2 cells, FAP fluorogen flow cytometry; active compounds read low; shares compounds with Beta2AR agonist; 1,100 tested, under 10 active;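 active = percent response below a set limit in fluorescence channel 1 and below 50% in channel 8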
* marks the source's active call; other numbers are inactive results; i = inactive; x = no result shown.

SMILES	PfG6PD inh	H9c2 protect	Beta2AR agonist	UCH37 inh	HKDC1 inhibitor	aDG glyco act	Beta2AR ag CP1	B2AR FAP counter
CCNc1nc(NCC)nc(NN=Cc2cc(OC)c(OC)c(OC)c2)n1	x	x	x	9	x	x	x	x
O=C(Oc1c(CN2CCOCC2)cc(Cl)c2cccnc12)c1ccccc1F	13	43	-10	1	11	0	111	i
Cc1cccc(C(=O)NNC(=O)c2c(O)c3ccccc3n(C)c2=O)c1	-15	17	-3	-13	-6	0	x	x
CC(CCc1ccc(O)cc1)NCCC(c1ccccc1)c1ccccc1 (stereo not drawn)	-14	-8	16	1	-5	0	69	i
CN1CCN(Cc2cc(COCc3ccccc3)c3cccnc3c2O)CC1	-22	29	28	x	-10	0	90	i
CC(=O)Nc1ccc(Nc2cc(C(C)C)nc3c(-c4ccccc4)c(C)nn23)cc1	13	-1	52*	-199	3	0	67	i
Cc1ccccc1C=NN1CCN(c2ccccc2)CC1	x	x	x	3	x	x	x	x
COc1ccc(NC(=O)Cn2nnc(-c3ccccc3NC(=O)C3CC3)n2)cc1	-4	-7	-1	-2	2	0	119	i
COc1ccc(CCn2c(=O)[nH]c3cc(C(=O)NCCN4CCOCC4)ccc3c2=O)cc1OC	-20	39	69*	3	13	0	x	i
CN(c1ccc(C(=O)NN=Cc2cccc([N+](=O)[O-])c2)cc1)S(=O)(=O)c1ccccc1	x	x	x	6	x	x	x	x
Nc1nonc1C(=O)NCCNS(=O)(=O)c1ccc(F)cc1	12	6	65*	2	-8	0	69	i
O=C(c1ccccn1)N1CCN(S(=O)(=O)c2ccc3ccccc3c2)CC1	-16	-6	-6	3	-4	0	x	x
CC(=NNC(=O)c1cccc(F)c1)c1ccc(Br)s1	x	x	x	5	x	x	x	x
O=C(Cc1n[nH]c(=O)c2ccccc12)OCC(=O)c1ccccc1Cl	2	5	2	1	-7	0	x	x
Cn1c(SCC(=O)NCC2CCCO2)ncc(C(=O)Nc2ccc(F)cc2)c1=O (stereo not drawn)	6	-2	46*	-112	-10	1	98	i
CC(=NNC(=O)c1cc(O)ccc1O)c1cccc(NC(=O)c2cccc(Cl)c2)c1	x	x	x	6	x	x	x	x
Cc1ccc2c(c1)C1CN(C)CCC1N2C(=O)c1ccccc1NS(=O)(=O)c1cccc(C(F)(F)F)c1 (stereo not drawn)	-3	-3	67*	4	-1	0	104	i
Cc1cccc(Nc2n[nH]c(C)c2[N+](=O)[O-])c1	-6	-6	64*	4	2	0	114	i
CCOC(=O)c1ccc(NC(=O)c2ccccc2[N+](=O)[O-])cc1	27	0	1	4	-8	0	x	x
CN(CCCN1CCOCC1)C(=O)c1cc(COc2cccc(C(F)(F)F)c2)on1	3	0	52*	7	1	0	84	i
Brc1ccc(C=Nn2cnnc2)s1	x	x	x	5	x	x	x	x
O=[N+]([O-])c1cc(Cl)ccc1Sc1ccccn1	51	-2	-6	2	0	0	x	x
CC(=NNC(=O)c1ccncc1)c1cccs1	x	x	x	9	x	x	x	x
CCCCCCCC1CC(C(C)=NNC(N)=O)OC1=O (stereo not drawn)	x	x	x	-1	x	x	x	x
COCCN=c1scc(-c2ccco2)n1/N=C/c1ccc(O)c(O)c1O	55	23	10	x	21	0	x	x
SMILES	PfG6PD inh	H9c2 protect	Beta2AR agonist	UCH37 inh	HKDC1 inhibitor	aDG glyco act	Beta2AR ag CP1	B2AR FAP counter
COc1ccc(-c2nn(-c3ccccc3)cc2C(=O)N2c3ccc(C)cc3C3CN(C)CCC32)cc1 (stereo not drawn)	-13	16	70*	12	-1	1	90	i
CC(NCCc1ccc(O)cc1)C(O)c1ccc(O)cc1 (stereo not drawn)	-5	13	-5	0	-5	0	91	i
O=C(Nc1ccccc1C(=O)O)c1cccc(N2C(=O)c3ccccc3C2=O)c1	8	1	-10	6	-4	0	79	i
CC(C)CN(C(=O)c1ccc2c(c1)OCCO2)c1c(N)n(Cc2ccccc2)c(=O)[nH]c1=O	-10	6	66*	-2	-3	0	107	i
CC(=NNC(=O)c1c(Br)c(C)nn1C)c1cccc(NC(=O)c2ccccc2F)c1	x	x	x	3	x	x	x	x
COc1ccc(NC(=O)c2cc(-c3ccncc3)nc3ccc(Br)cc23)cc1OC	6	-5	97*	-2	-2	-1	90	i
CCOC(=O)C1=C(N)n2c(s/c(=C\c3ccncc3)c2=O)=C(C(=O)OCC)C1c1ccncc1 (stereo not drawn)	1	32	-7	x	0	0	x	x
COc1ccc(C2/C=C\CN(C(=O)c3ccccc3)CC(=O)N2Cc2cccc(F)c2)cc1 (stereo not drawn)	7	19	4	3	-5	1	101	i
O=C(CCn1c(=O)oc2ccc(Cl)cc21)NCCCN1CCOCC1	0	-2	50*	6	-1	0	99	i
CCOc1ccc2nc(NC(=O)CSc3nc4cccnc4n3C)sc2c1	11	0	49*	3	-2	1	89	i
COc1ccc(C(=O)Nc2ccc(OCC(F)(F)C(F)F)c(C(F)(F)F)c2)cc1OC	29	7	0	5	10	3	x	x
Cc1ccc(F)cc1NCC(=O)Nc1ccc(Br)cc1	-11	-4	80*	1	-2	0	110	i
CCCCNC(=O)CCCCC(=O)NN=Cc1ccccc1Cl	x	x	x	0	x	x	x	x
COc1cccc(-c2ccc(NC(=O)C3CCCN(Cc4cnn(C(C)C)c4)C3)cc2)c1 (stereo not drawn)	10	-5	23	5	2	4	85	i
COc1cc(OC)cc(C(=O)Oc2c(CN3CCOCC3)cc(Cl)c3cccnc23)c1	0	6	-5	7	-1	0	89	i
Cc1cc(S(=O)(=O)N2CCCCC2)ccc1OCC(=O)Nc1ccccc1	15	-1	10	1	-1	0	102	i
Cc1csc(NC(=O)CSc2nc3nc(C)cc(C)n3n2)n1	1	-6	-9	0	-7	0	x	x
COc1ccc(NC(=O)c2cccc(N3C(=O)c4cccc([N+](=O)[O-])c4C3=O)c2)cc1	-8	-8	-4	1	10	0	91	i
c1ccc(CSc2nnnn2-c2cccc3ccccc23)nc1	-13	-7	43*	3	-1	0	39*	i
CCOc1c(Cl)cc(C=NO)cc1OC	x	x	x	5	x	x	x	x
COc1cccc(C=NNC(=O)CNC(=O)c2ccc(S(=O)(=O)N3CCOCC3)cc2)c1OC	x	x	x	-2	x	x	x	x
